According to ChEMBL document CHEMBL3091321, “Design, synthesis and cytotoxicity of novel 3'-N-alkoxycarbonyl docetaxel analogs” (Bioorg Med Chem Lett, 2013):

What was measured:
A549 [1] = test: Cytotoxicity against human A549 cells after 48 hrs by MTT assay; assay type: functional, cell-based; details: A549, 48 h
Procedure, shortened: (§1)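 Cells were exposed to drug for 48 h at seven ten-fold dilutions down to 0.1 nM. MTT in RPMI-1640 was then added for a further 4 h at 37 °C. Formazan was dissolved in DMSO and absorbance read at 570 nm after 5 min. Each run was done in triplicate. IC₅₀ is given as mean ± SD of three independent experiments.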

SK-OV-3 = test: Cytotoxicity against human SKOV3 cells after 48 hrs by MTT assay; assay type: functional, cell-based; details: SK-OV-3, 48 h; procedure, shortened: as §1
A549 [2] = test: Ratio of docetaxel IC50 to compound IC50 for human A549 cells; assay type: functional
A549 [3] = test: Ratio of taxol IC50 to compound IC50 for human A549 cells; assay type: functional

| Structure (SMILES) | IC50 (A549 [1]) [µM] | IC50 (SK-OV-3) [µM] | Ratio IC50 (A549 [2]) | Ratio IC50 (A549 [3]) |
| --- | --- | --- | --- | --- |
| CC(=O)O[C@@]12CO[C@@H]1C[C@H](O)[C@@]1(C)C(=O)[C@H](O)C3=C(C)[C@@H](OC(=O)[C@H](O)[C@@H](NC(=O)O[C@H](C)C(C)C)c4ccccc4)C[C@@](O)([C@@H](OC(=O)c4ccccc4)[C@H]21)C3(C)C | 0.035 | 0.013 | – | – |
| CC(=O)O[C@@]12CO[C@@H]1C[C@H](O)[C@@]1(C)C(=O)[C@H](O)C3=C(C)[C@@H](OC(=O)[C@H](O)[C@@H](NC(=O)O[C@@H](C)C(C)C)c4ccccc4)C[C@@](O)([C@@H](OC(=O)c4ccccc4)[C@H]21)C3(C)C | 0.06 | 0.017 | – | – |
| CC[C@@H](C)OC(=O)N[C@@H](c1ccccc1)[C@@H](O)C(=O)O[C@H]1C[C@@]2(O)[C@@H](OC(=O)c3ccccc3)[C@@H]3[C@]4(OC(C)=O)CO[C@@H]4C[C@H](O)[C@@]3(C)C(=O)[C@H](O)C(=C1C)C2(C)C | 0.018 | 0.013 | – | – |
| CC[C@H](C)OC(=O)N[C@@H](c1ccccc1)[C@@H](O)C(=O)O[C@H]1C[C@@]2(O)[C@@H](OC(=O)c3ccccc3)[C@@H]3[C@]4(OC(C)=O)CO[C@@H]4C[C@H](O)[C@@]3(C)C(=O)[C@H](O)C(=C1C)C2(C)C | 0.04 | 0.027 | – | – |
| CCC(C)(C)OC(=O)N[C@@H](c1ccccc1)[C@@H](O)C(=O)O[C@H]1C[C@@]2(O)[C@@H](OC(=O)c3ccccc3)[C@@H]3[C@]4(OC(C)=O)CO[C@@H]4C[C@H](O)[C@@]3(C)C(=O)[C@H](O)C(=C1C)C2(C)C | 0.013 | 0.0059 | >65 | >65 |
| CCCC(C)(C)OC(=O)N[C@@H](c1ccccc1)[C@@H](O)C(=O)O[C@H]1C[C@@]2(O)[C@@H](OC(=O)c3ccccc3)[C@@H]3[C@]4(OC(C)=O)CO[C@@H]4C[C@H](O)[C@@]3(C)C(=O)[C@H](O)C(=C1C)C2(C)C | 0.01 | 0.0029 | >65 | >65 |
| CC(=O)O[C@@]12CO[C@@H]1C[C@H](O)[C@@]1(C)C(=O)[C@H](O)C3=C(C)[C@@H](OC(=O)[C@H](O)[C@@H](NC(=O)OC(C)(C)C(C)C)c4ccccc4)C[C@@](O)([C@@H](OC(=O)c4ccccc4)[C@H]21)C3(C)C | 0.012 | 0.0027 | >65 | >65 |
| CC(=O)O[C@@]12CO[C@@H]1C[C@H](O)[C@@]1(C)C(=O)[C@H](O)C3=C(C)[C@@H](OC(=O)[C@H](O)[C@@H](NC(=O)OC(C)(C)CF)c4ccccc4)C[C@@](O)([C@@H](OC(=O)c4ccccc4)[C@H]21)C3(C)C | 0.14 | – | – | – |
| CC(=O)O[C@@]12CO[C@@H]1C[C@H](O)[C@@]1(C)C(=O)[C@H](O)C3=C(C)[C@@H](OC(=O)[C@H](O)[C@@H](NC(=O)OC(C)C(C)C)c4ccccc4)C[C@@](O)([C@@H](OC(=O)c4ccccc4)[C@H]21)C3(C)C (mixture of isomers) | 0.047 | 0.016 | – | – |
| CCC(C)OC(=O)N[C@@H](c1ccccc1)[C@@H](O)C(=O)O[C@H]1C[C@@]2(O)[C@@H](OC(=O)c3ccccc3)[C@@H]3[C@]4(OC(C)=O)CO[C@@H]4C[C@H](O)[C@@]3(C)C(=O)[C@H](O)C(=C1C)C2(C)C (mixture of isomers) | 0.03 | 0.022 | – | – |
| CC(=O)O[C@@]12CO[C@@H]1C[C@H](O)[C@@]1(C)C(=O)[C@H](O)C3=C(C)[C@@H](OC(=O)[C@H](O)[C@@H](NC(=O)OC(C)(C)C)c4ccccc4)C[C@@](O)([C@@H](OC(=O)c4ccccc4)[C@H]21)C3(C)C [DOCETAXEL] | 0.85 | 0.005 | – | – |
| CC(=O)O[C@H]1C(=O)[C@@]2(C)[C@H]([C@H](OC(=O)c3ccccc3)[C@]3(O)C[C@H](OC(=O)[C@H](O)[C@@H](NC(=O)c4ccccc4)c4ccccc4)C(C)=C1C3(C)C)[C@]1(OC(C)=O)CO[C@@H]1C[C@@H]2O [PACLITAXEL] | 0.93 | 0.035 | – | – |
